Columns and labels:
U2OS [1] = experiment: Antitumor activity against human U2OS cells expressing wild type p53 after 72 hrs by MTT assay; assay type: functional, cell-based
Outline: (§1)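 Cells seeded at 5-6 × 10⁴ per well and cultured 24 h, then exposed to a range of compound concentrations in triplicate wells; vehicle control 0.1% DMSO. After 72 h, MTT (5 mg/mL solution) added, plate shaken 1 min, then incubated 4 h at 37 °C. Formazan dissolved in DMSO and absorbance read at 570 nm. Drug-free wells served as blanks. IC50 = 50% growth inhibition.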

SAOS-2 = experiment: Antitumor activity against p53 deficient human Saos2 cells after 72 hrs by MTT assay; assay type: functional, cell-based; conditions: SAOS-2, 72 h; outline: as §1
[2] = biological target: Tumour suppressor p53/oncoprotein Mdm2 (Homo sapiens, UniProt Q00987); experiment: Inhibition of Mdm2-p53 protein interaction preincubated for 1 hr by fluorescence polarization assay
Sequence of Tumour suppressor p53/oncoprotein Mdm2 (P04637 whole entry): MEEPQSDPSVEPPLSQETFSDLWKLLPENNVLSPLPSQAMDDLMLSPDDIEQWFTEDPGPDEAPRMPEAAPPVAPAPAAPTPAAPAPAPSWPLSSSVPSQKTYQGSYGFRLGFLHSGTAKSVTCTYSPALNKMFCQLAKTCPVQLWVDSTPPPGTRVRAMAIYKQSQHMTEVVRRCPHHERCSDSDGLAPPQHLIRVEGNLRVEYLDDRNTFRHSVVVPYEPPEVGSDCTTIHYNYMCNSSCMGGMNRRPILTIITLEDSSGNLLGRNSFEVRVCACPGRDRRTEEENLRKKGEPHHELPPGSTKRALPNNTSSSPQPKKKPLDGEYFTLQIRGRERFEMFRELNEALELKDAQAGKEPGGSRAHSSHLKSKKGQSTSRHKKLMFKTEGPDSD
Sequence of Tumour suppressor p53/oncoprotein Mdm2 (Q00987 whole entry): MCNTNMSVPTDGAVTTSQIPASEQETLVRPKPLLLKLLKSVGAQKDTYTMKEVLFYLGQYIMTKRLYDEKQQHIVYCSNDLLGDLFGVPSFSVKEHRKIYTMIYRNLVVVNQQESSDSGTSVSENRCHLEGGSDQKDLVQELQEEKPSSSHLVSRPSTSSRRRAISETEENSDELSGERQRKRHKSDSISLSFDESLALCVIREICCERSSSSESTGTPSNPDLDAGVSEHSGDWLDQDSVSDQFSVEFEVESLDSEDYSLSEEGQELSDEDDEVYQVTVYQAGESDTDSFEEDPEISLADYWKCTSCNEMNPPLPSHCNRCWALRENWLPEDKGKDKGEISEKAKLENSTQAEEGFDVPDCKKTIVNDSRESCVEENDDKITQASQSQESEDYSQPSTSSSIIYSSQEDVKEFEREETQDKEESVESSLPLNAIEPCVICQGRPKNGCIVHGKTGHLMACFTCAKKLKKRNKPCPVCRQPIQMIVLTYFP

U2OS [3] = experiment: Ratio of nutlin-3a IC50 to compound IC50 for human U2OS cells expressing wild type p53; assay type: functional

SMILES	IC50 (U2OS [1]) [µM]	IC50 (SAOS-2) [µM]	Ki [2] [µM]	Ratio IC50 (U2OS [3])
COC(=O)C(c1ccc(Cl)cc1)N1C(=O)c2ccc(NCc3ccc(Br)cc3)cc2NC(=S)C1c1ccc(Cl)cc1 (configuration not stated)	14.7	13.8	> 100	–
COC(=O)C(c1ccc(Cl)cc1)N1C(=O)c2ccccc2NC(=O)C1c1ccc(Cl)cc1 (configuration not stated)	13.9	5.58	10.6	–
COC(=O)C(c1ccc(Cl)cc1)N1C(=O)c2ccccc2NC(=S)C1c1ccc(Cl)cc1 (configuration not stated)	13.7	6.55	0.52	–
CCCNc1ccc2c(c1)NC(=S)C(c1ccc(Cl)cc1)N(C(C(=O)OC)c1ccc(Cl)cc1)C2=O (configuration not stated)	91.2	12.4	1.02	–
COC(=O)C(c1ccc(Cl)cc1)N1C(=O)c2ccc(NCc3ccccc3)cc2NC(=S)C1c1ccc(Cl)cc1 (configuration not stated)	> 100	17.8	2.26	–
COC(=O)C(c1ccc(Cl)cc1)N1C(=O)c2ccc(NCc3ccc(Cl)cc3)cc2NC(=S)C1c1ccc(Cl)cc1 (configuration not stated)	20.9	13.3	> 100	–
COC(=O)C(c1ccc(Cl)cc1)N1C(=O)c2ccc(NCC(C)(C)C)cc2NC(=S)C1c1ccc(Cl)cc1 (configuration not stated)	18	2.19	> 100	–
COC(=O)C(c1ccc(Cl)cc1)N1C(=O)c2ccc(NCC(C)C)cc2NC(=S)C1c1ccc(Cl)cc1 (configuration not stated)	> 100	15.7	0.32	–
CCCCCNc1ccc2c(c1)NC(=S)C(c1ccc(Cl)cc1)N(C(C(=O)OC)c1ccc(Cl)cc1)C2=O (configuration not stated)	> 100	20.7	15	–
CCCCNc1ccc2c(c1)NC(=S)C(c1ccc(Cl)cc1)N(C(C(=O)OC)c1ccc(Cl)cc1)C2=O (configuration not stated)	> 100	27.9	49.6	–
COC(=O)C(c1ccc(Cl)cc1)N1C(=O)c2ccc(NCC3CC3)cc2NC(=S)C1c1ccc(Cl)cc1 (configuration not stated)	> 100	19	3.43	–
COC(=O)C(c1ccc(Cl)cc1)N1C(=O)c2ccc(NCc3ccc(C(F)(F)F)cc3)cc2NC(=S)C1c1ccc(Cl)cc1 (configuration not stated)	1.06	2.87	5.34	23
COC(=O)C(c1ccc(Cl)cc1)N1C(=O)c2ccc(NCC3CCCCC3)cc2NC(=S)C1c1ccc(Cl)cc1 (configuration not stated)	> 100	72.2	> 100	–
COC(=O)C(c1ccc(Cl)cc1)N1C(=O)c2ccc(NCc3ccc4ccccc4c3)cc2NC(=S)C1c1ccc(Cl)cc1 (configuration not stated)	> 100	91.7	> 100	–
COC(=O)C(c1ccc(Cl)cc1)N1C(=O)c2ccc(NCc3ccc(OC)cc3)cc2NC(=S)C1c1ccc(Cl)cc1 (configuration not stated)	> 100	88.1	> 100	–
COC(=O)C(c1ccc(Cl)cc1)N1C(=O)c2ccc(NCc3ccsc3)cc2NC(=S)C1c1ccc(Cl)cc1 (configuration not stated)	> 100	3.37	> 100	–
COC(=O)C(c1ccc(Cl)cc1)N1C(=O)c2ccc(NCc3ccc(F)cc3)cc2NC(=S)C1c1ccc(Cl)cc1 (configuration not stated)	30.6	9.81	1.71	–
COC(=O)C(c1ccc(Cl)cc1)N1C(=O)c2ccc(NCc3ccco3)cc2NC(=S)C1c1ccc(Cl)cc1 (configuration not stated)	48.5	11.3	43.1	–
COc1ccc(C2=N[C@@H](c3ccc(Cl)cc3)[C@@H](c3ccc(Cl)cc3)N2C(=O)N2CCNC(=O)C2)c(OC(C)C)c1 [NUTLIN-3]	24.6	54.4	–	–

— ChEMBL document CHEMBL1909543, “Synthesis and biological evaluation of thio-benzodiazepines as novel small molecule inhibitors of the p53-MDM2 protein-protein interaction” (Eur J Med Chem, 2011)
